{"data": "Measured values gathered from unrelated publications", "note": "Protocols differ between the studies behind these lines."}
{"Structure (SMILES)": "Cc1c(Cl)c(=O)oc2cc(OCCCC[Se]C#N)ccc12", "target or system": "A549", "assay": "cell growth or viability, SRB", "quantity": "GI50", "value": "12 µM"}
{"Structure (SMILES)": "N.N.[Cl][Pt][Cl]", "target or system": "MEG-01", "assay": "cell growth or viability, ATP luminescence", "setting": "10 µM, 72 h", "quantity": "inhibition", "value": "92%"}
{"Structure (SMILES)": "N#C[Se]Cc1cc(=O)oc2cc(O)ccc12", "target or system": "A549", "assay": "cell growth or viability, SRB", "quantity": "GI50", "value": "28 µM"}
{"Structure (SMILES)": "O=C(Nc1ccc(Cl)cc1)Nc1cccc(-c2cn(Cc3ccc(Br)cc3)nn2)c1", "target or system": "A549", "assay": "cell growth or viability, CCK-8", "setting": "20 µM, 72 h", "quantity": "viability", "value": "108%"}
{"Structure (SMILES)": "c1ccc(Oc2ccc(Nc3c4c(nc5ccccc35)CCC4)cc2)cc1", "target or system": "Leishmania donovani", "assay": "parasite growth", "setting": "40 µM, intracellular, amastigote", "quantity": "inhibition", "value": "96%"}
{"Structure (SMILES)": "O=c1cc(CSc2ccc(N=Cc3ccccc3)cc2)occ1O", "assay": "ABTS scavenging, absorbance", "quantity": "IC50", "value": "0.04 µM"}
{"Structure (SMILES)": "CC[C@H](C)[C@H](NC(=O)[C@H](CCCCN)NC(=O)[C@H](CCCCN)NC(=O)[C@H](CCCCN)NC(=O)[C@H](CC(C)C)NC(=O)[C@H](CCCNC(=N)N)NC(=O)[C@H](CCCCN)NC(=O)[C@@H](N)CC(C)C)C(=O)N[C@@H](CCCCN)C(=O)N[C@@H](CCCCN)C(=O)N[C@@H](CC(C)C)C(=O)N[C@@H](CC(C)C)C(=O)N[C@@H](CCCCN)C(N)=O", "target or system": "A549", "assay": "cell growth or viability, MTT", "setting": "24 h", "quantity": "IC50", "value": "164 µM"}
{"Structure (SMILES)": "CC(C)(C)c1cccc(C=Nc2ccc(SCc3cc(=O)c(O)co3)cc2)c1", "assay": "ABTS scavenging, absorbance", "quantity": "IC50", "value": "15 µM"}
{"Structure (SMILES)": "N.N.[Cl][Pt][Cl]", "target or system": "A549", "assay": "cell growth or viability, MTT", "setting": "48 h", "quantity": "IC50", "value": "46.4 µM"}
{"Structure (SMILES)": "CC[C@H](C)[C@H](NC(=O)[C@H](CCCNC(=N)N)NC(=O)[C@H](CC(C)C)NC(=O)[C@@H](N)CCCNC(=N)N)C(=O)N[C@@H](CCC(N)=O)C(=O)N[C@@H](CCCNC(=N)N)C(=O)N[C@@H](CCCNC(=N)N)C(=O)N[C@@H](CCCNC(=N)N)C(=O)N[C@@H](Cc1ccccc1)C(=O)N[C@@H](CCCNC(=N)N)C(=O)N[C@@H](CCCCN)C(=O)N[C@@H](CCCCN)C(=O)NCC(N)=O", "target or system": "A549", "assay": "cell growth or viability, MTT", "setting": "24 h", "quantity": "IC50", "value": "> 500 µM"}
{"Structure (SMILES)": "CCOc1ccc(Nc2c3c(nc4ccccc24)CCC3)cc1", "target or system": "Leishmania donovani", "assay": "parasite growth", "setting": "33.33 µM, promastigote", "quantity": "inhibition", "value": "81%"}
{"Structure (SMILES)": "O=c1cc(CSc2ccc(N=Cc3ccccc3F)cc2)occ1O", "assay": "ABTS scavenging, absorbance", "quantity": "IC50", "value": "0.03 µM"}
